Experimental data: ChEMBL document CHEMBL5724801, “EUbOPEN Chemogenomics Library - Multiplex” (2024)
Where “and” joins values, the source holds several entries; their conditions need not be identical. Identical values can stand only once.

Tested on: Fibroblast
Assay: Multiplex assay against human fibroblast
Format: toxicity, cell-based
How it was run: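 Live cells carried four stains from seeding: Hoechst33342, BioTracker Green Microtubule Cytoskeleton Dye, MitoTracker Red and Annexin V Alexa Fluor 680. They were imaged on a CQ1 microscope at 37°C and 5% CO2 after compound addition. Using CellPathfinder machine-learning gating, cells were split into Hoechst high-intensity objects or normal cells, normal cells into healthy, pyknosed or fragmented nuclei, and pyknosed cells into mitotic or apoptotic; tubulin, mitochondrial-mass and membrane-permeability phenotypes are per cents of healthy-nucleus cells.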

[1] = 12 h, 1 µM, compound concentration 1 uM
[2] = 12 h, 10 µM, compound concentration 10 uM
[3] = 24 h, 1 µM, compound concentration 1 uM
[4] = 24 h, 10 µM, compound concentration 10 uM
[5] = 48 h, 1 µM, compound concentration 1 uM
[6] = 48 h, 10 µM, compound concentration 10 uM

Cc1ccccc1C(=O)Nc1ccc(C(=O)N2CCCC(N(C)C)c3ccccc32)cc1.Cl (stereo not given)
Population Apoptotic (%) [1]: 52% and 36% | Population Fragmented Nuclei (%) [1]: 16% and 22% | Population Healthy Nuclei (%) [1]: 71% and 55% | Population Hoechst High Intensity Objects (%) [1]: 0% and 1% | Population Membrane Permeable-Phenotype (%) [1]: 0% and 10% | Population Mitochondria Different-Phenotype (%) [1]: 5% and 3% | Population Mitotic Cells (%) [1]: 47% and 63% | Population Normal (%) [1]: 100% and 98% | Population Pyknosed Nuclei (%) [1]: 12% and 21% | Population Tubulin-Different-Phenotype (%) [1]: 31% and 45% | Total Cell Count [1]: 167 and 155 | Population Apoptotic (%) [2]: 58% and 45% | Population Fragmented Nuclei (%) [2]: 26% and 29% | Population Healthy Nuclei (%) [2]: 50% and 47% | Population Hoechst High Intensity Objects (%) [2]: 1% and 4% | Population Membrane Permeable-Phenotype (%) [2]: 1% and 4% | Population Mitochondria Different-Phenotype (%) [2]: 12% | Population Mitotic Cells (%) [2]: 41% and 54% | Population Normal (%) [2]: 98% and 95% | Population Pyknosed Nuclei (%) [2]: 22% and 23% | Population Tubulin-Different-Phenotype (%) [2]: 70% and 61% | Total Cell Count [2]: 108 and 109 | Population Apoptotic (%) [3]: 38% and 43% | Population Fragmented Nuclei (%) [3]: 15% and 28% | Population Healthy Nuclei (%) [3]: 76% and 49% | Population Hoechst High Intensity Objects (%) [3]: 1% and 5% | Population Membrane Permeable-Phenotype (%) [3]: 0% and 8% | Population Mitochondria Different-Phenotype (%) [3]: 8% and 2% | Population Mitotic Cells (%) [3]: 61% and 56% | Population Normal (%) [3]: 98% and 94% | Population Pyknosed Nuclei (%) [3]: 8% and 21% | Population Tubulin-Different-Phenotype (%) [3]: 30% and 50% | Total Cell Count [3]: 160 and 157 | Population Apoptotic (%) [4]: 58% and 57% | Population Fragmented Nuclei (%) [4]: 30% and 37% | Population Healthy Nuclei (%) [4]: 58% and 42% | Population Hoechst High Intensity Objects (%) [4]: 1% and 4% | Population Membrane Permeable-Phenotype (%) [4]: 0% and 9% | Population Mitochondria Different-Phenotype (%) [4]: 12% and 11% | Population Mitotic Cells (%) [4]: 41% and 42% | Population Normal (%) [4]: 98% and 95% | Population Pyknosed Nuclei (%) [4]: 11% and 20% | Population Tubulin-Different-Phenotype (%) [4]: 68% and 72% | Total Cell Count [4]: 111 and 107 | Population Apoptotic (%) [5]: 33% and 53% | Population Fragmented Nuclei (%) [5]: 13% and 32% | Population Healthy Nuclei (%) [5]: 79% and 50% | Population Hoechst High Intensity Objects (%) [5]: 3% | Population Membrane Permeable-Phenotype (%) [5]: 0% and 8% | Population Mitochondria Different-Phenotype (%) [5]: 4% and 5% | Population Mitotic Cells (%) [5]: 66% and 46% | Population Normal (%) [5]: 96% | Population Pyknosed Nuclei (%) [5]: 7% and 17% | Population Tubulin-Different-Phenotype (%) [5]: 28% and 54% | Total Cell Count [5]: 158 and 155 | Population Apoptotic (%) [6]: 91% and 73% | Population Fragmented Nuclei (%) [6]: 24% and 43% | Population Healthy Nuclei (%) [6]: 60% and 43% | Population Hoechst High Intensity Objects (%) [6]: 7% and 3% | Population Membrane Permeable-Phenotype (%) [6]: 0% and 8% | Population Mitochondria Different-Phenotype (%) [6]: 12% and 14% | Population Normal (%) [6]: 92% and 96% | Population Pyknosed Nuclei (%) [6]: 14% and 13% | Population Tubulin-Different-Phenotype (%) [6]: 51% and 70% | Total Cell Count [6]: 88 and 113

Oc1c(CN2CCN(c3ccccn3)CC2)cc(Cl)c2cccnc12
Population Apoptotic (%) [1]: 73% and 57% | Population Fragmented Nuclei (%) [1]: 17% and 27% | Population Healthy Nuclei (%) [1]: 68% and 54% | Population Hoechst High Intensity Objects (%) [1]: 4% and 5% | Population Membrane Permeable-Phenotype (%) [1]: 1% and 8% | Population Mitochondria Different-Phenotype (%) [1]: 0% and 6% | Population Mitotic Cells (%) [1]: 26% and 42% | Population Normal (%) [1]: 95% and 94% | Population Pyknosed Nuclei (%) [1]: 14% and 18% | Population Tubulin-Different-Phenotype (%) [1]: 27% and 43% | Total Cell Count [1]: 168 and 152 | Population Apoptotic (%) [2]: 41% and 33% | Population Fragmented Nuclei (%) [2]: 17% and 25% | Population Healthy Nuclei (%) [2]: 54% and 58% | Population Hoechst High Intensity Objects (%) [2]: 5% and 2% | Population Membrane Permeable-Phenotype (%) [2]: 0% and 2% | Population Mitochondria Different-Phenotype (%) [2]: 25% and 9% | Population Mitotic Cells (%) [2]: 58% and 66% | Population Normal (%) [2]: 94% and 97% | Population Pyknosed Nuclei (%) [2]: 27% and 16% | Population Tubulin-Different-Phenotype (%) [2]: 67% and 62% | Total Cell Count [2]: 130 and 131 | Population Apoptotic (%) [3]: 50% and 45% | Population Fragmented Nuclei (%) [3]: 19% and 29% | Population Healthy Nuclei (%) [3]: 67% and 56% | Population Hoechst High Intensity Objects (%) [3]: 3% and 5% | Population Membrane Permeable-Phenotype (%) [3]: 0% and 8% | Population Mitochondria Different-Phenotype (%) [3]: 3% and 7% | Population Mitotic Cells (%) [3]: 50% and 55% | Population Normal (%) [3]: 96% and 94% | Population Pyknosed Nuclei (%) [3]: 13% | Population Tubulin-Different-Phenotype (%) [3]: 30% and 47% | Total Cell Count [3]: 174 and 153 | Population Apoptotic (%) [4]: 89% and 56% | Population Fragmented Nuclei (%) [4]: 26% and 35% | Population Healthy Nuclei (%) [4]: 46% and 41% | Population Hoechst High Intensity Objects (%) [4]: 0% and 2% | Population Membrane Permeable-Phenotype (%) [4]: 1% | Population Mitochondria Different-Phenotype (%) [4]: 15% and 11% | Population Normal (%) [4]: 100% and 97% | Population Pyknosed Nuclei (%) [4]: 27% and 22% | Population Tubulin-Different-Phenotype (%) [4]: 57% and 68% | Total Cell Count [4]: 139 and 134 | Population Apoptotic (%) [5]: 54% and 70% | Population Fragmented Nuclei (%) [5]: 17% and 25% | Population Healthy Nuclei (%) [5]: 67% and 66% | Population Hoechst High Intensity Objects (%) [5]: 5% and 0% | Population Membrane Permeable-Phenotype (%) [5]: 1% and 4% | Population Mitochondria Different-Phenotype (%) [5]: 1% and 4% | Population Mitotic Cells (%) [5]: 45% and 30% | Population Normal (%) [5]: 94% and 99% | Population Pyknosed Nuclei (%) [5]: 14% and 7% | Population Tubulin-Different-Phenotype (%) [5]: 35% and 37% | Total Cell Count [5]: 158 and 137 | Population Apoptotic (%) [6]: 85% and 78% | Population Fragmented Nuclei (%) [6]: 31% and 34% | Population Healthy Nuclei (%) [6]: 32% and 41% | Population Hoechst High Intensity Objects (%) [6]: 2% | Population Membrane Permeable-Phenotype (%) [6]: 0% and 1% | Population Mitochondria Different-Phenotype (%) [6]: 9% and 7% | Population Mitotic Cells (%) [6]: 14% and 21% | Population Normal (%) [6]: 97% | Population Pyknosed Nuclei (%) [6]: 35% and 24% | Population Tubulin-Different-Phenotype (%) [6]: 38% and 65% | Total Cell Count [6]: 137
